Source: the RNAGym collection of RNA variant scans (doi:10.1126/science.aae0568)
Fewer inactive variants are shown than the library holds.

B1: tRNA (parent)
chain: GUUCCGUUGGCGUAAUGGUAACGCGUCUCCCUCCUAAGGAGAAGACUGCGGGUUCGAGUCCCGUACGGAACG

Variants of: B1
Experiment: yeast fitness relative to wild type (ratio to wild type); higher = fitter; tRNA-Arg(CCU), competitive growth, 37 C, YPD
Summary of the method: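 For this measurement, the tRNA-Arg(CCU) gene was varied by chemical synthesis at a 3% per-site mutation rate across 69 sites, and each variant was placed at the native genomic locus in Saccharomyces cerevisiae. The pooled strains went through a 24-hour competition in YPD at 37°C in six parallel replicates, with amplicons from start and end populations read by 100-nucleotide paired-end sequencing. Darwinian fitness relative to wild type followed from the change in each genotype's frequency. Genotypes needed ≥ 100 starting reads, and estimates < 0.5 were set to 0.5.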

Variant | yeast fitness
GUUCCGUUGGCGUAAUGGUAACGCGUCUCCCUCCUUAGGAGAAGACUACGGGUUCGAGUCCCGUACGGAACG | 0.657
GUUCCGUUGGCGUAAUGGUAACGCGUCUCCCUCCUACGGAGCAGACUGCGGGUUCGAGUCCCGUACGGUACG | 0.749
GUUCCGUUGGCGUAAUGGUAACGCGUCUCCCUCCUACGGCGAAGACUGCGGGCUCGAGUCCCGUACGGAACG | 0.526
GUUCCGUUGGCGUAAUGGUAACGCGUCUCCCUCCUACGGAGAAGACUGCGGGUUCGUGUCCCGUUCGGAACG | 0.637
GUUCCGUUGGCGUAAUGGUAACGCGUCUCCCUCCUUAGGAGAAGACUGCGGCUUCGAGUCCCGUACGGAACG | 0.53
GUUCCGUUGGCGUAAUGGUAACGCGUCUCCCUCCUUAGGAGAAGACUGCGGGGUCGAGUCCCGUACGGAACG | 0.544
GUUCCGUUGGCGUAAUGGUAACGCGUCUCCCUCCUUAGGAGAAGACUGCGGGAUCGAGUCCCGUACGGAACG | 0.728
GUUCCGUUGGCGUAAUGGUAACGCGUCUCCCUCCUUAGGAGAAGACUGCGGGUUCGAGCCCCGUACGGAACG | 0.663
GUUCCGUUGGCGUAAUGGUAACGCGUCUCCCUCCUUAGGAGAAGACUGCGGGUUCGACUUCCGUACGGAACG | ≤ 0.5
GUUCCGUUGGCGUAAUGGUAACGCGUCUCCCUCCUACGGAGACGACUGCGGGUUCGAGUCCCGUCCGGAACG | 0.612
GUUCCGUUGGCGUAAUGGUAACGCGUCUCCCUCCUUAGGAGAAGACUGCGGGUUCGCGUCCUGUACGGAACG | 0.627
GUUCCGUUGGCGUAAUGGUAACGCGUCUCCCUCCUUAGGAGAAGACUGUGGGUUCGACUCCCGUAUGGAACG | ≤ 0.5
GUUCCGUUGGCGUAAUGGUAACGCGUCUCCCUCCUUAGCAGAAGACUGCGGGUUCGAGUCCCGUACGGAACG | 0.669
GUUCCGUUGGCGUAAUGGUAACGCGUCUCCCUCCUUAGAAGAAGACUGCGGGUUCGAGUCCCGUACGGAACG | 0.657
GUUCCGUUGGCGUAAUGGUAACGCGUCUCCCUCCUACGGAGCAGACUGCGGGUUCGAGUCCCGUAAGGAACG | 0.547
GUUCCGUUGGCGUAAUGGUAACGCGUCUCCCUCCUUAGGAGAAGACUGCGGGUUCGAGUCUCGUAUGGAACG | 0.582
GUUCCGUUGGCGUAAUGGUAACGCGUCUCCCUCCUUAGGAGAAGACUGCAGGUUCGAGUCUCGUACGGAACG | ≤ 0.5
GUUCCGUUGGCGUAAUGGUAACGCGUCUCCCUCCUACGGAGAAGUCUGCGGGUUCGAGUCCCGUACGCAACG | ≤ 0.5
GUUCCGUUGGCGUAAUGGUAACGCGUCUCCCUCCUUAGGAGAAGACUGCGGGUUCGAGUCGCGUCCGGAACG | ≤ 0.5
GUUCCGUUGGCGUAAUGGUAACGCGUCUCCCUCCUACGGAGAAGUCUGCGGCUUCGAGUCCCGUACGGAACG | ≤ 0.5
GUUCCGUUGGCGUAAUGGUAACGCGUCUCCCUCCUUAGGAGAAGACUGCGGGUUCGAGUCCUGUUCGGAACG | 0.519
GUUCCGUUGGCGUAAUGGUAACGCGUCUCCCUCCUACGGAGAAGACUGCGGGUUCGAGUCCCGUGCGGAACG | 0.94
GUUCCGUUGGCGUAAUGGUAACGCGUCUCCCUCCUUAGGAGAAGACUGCGGGUUCGACUCCCGUUCGGAACG | ≤ 0.5
GUUCCGUUGGCGUAAUGGUAACGCGUCUCCCUCCUACGGAGACGACUGCGGGUUCGAGUCCCGUAAGGAACG | ≤ 0.5
GUUCCGUUGGCGUAAUGGUAACGCGUCUCCCUCCUUAGGAGAAGACGGCGGGUUCGAGUCCCGUACGGAGCG | ≤ 0.5

Variant | yeast fitness
GUUCCGUUGGCGUAAUGGUAACGCGUCUCCCUCCUUAGGAGAAGUAUGCGGGUUCGAGUCCCGUAUGGUACG | ≤ 0.5
GUUCCGUUGGCGUAAUGGUAACGCGUCUCCCUCCUUAGGAGAAGACUGCGGGUUCGAGUCUCAUAUGGAACG | ≤ 0.5
GUUCCGUUGGCGUAAUGGUAACGCGUCUCCCUCCUUAGGAGAAGACUGCGGGUUCCAGUCCCGUCCGGAACG | ≤ 0.5
GUUCCGUUGGCGUAAUGGUAACGCGUCUCCCUCCUUAGGAGAAGACUGCGGGUUCGAGUCCCAUACGGAACG | 0.672
GUUCCGUUGGCGUAAUGGUAACGCGUCUCCCUCCUACGGAGACGACUGCGGGUUCGAGUCCCGUACGGAUCG | 0.622
GUUCCGUUGGCGUAAUGGUAACGCGUCUCCCUCCUACGGAGAUGACUGCGGAUUCGAGUCCAGUAAGGAACG | ≤ 0.5
GUUCCGUUGGCGUAAUGGUAACGCGUCUCCCUCCUACGGAGGAAACUGCGGGUUCGAGUCCCGUACAGAACG | ≤ 0.5
GUUCCGUUGGCGUAAUGGUAACGCGUCUCCCUCCUACGGAGCAGAAUGCGGGUUCGAGUCCCGUACGGACCG | ≤ 0.5
GUUCCGUUGGCGUAAUGGUAACGCGUCUCCCUCCUUAGGAGAAGACUGCGGGUUCGAGUCCCGUGCGGAACG | 0.673
GUUCCGUUGGCGUAAUGGUAACGCGUCUCCCUCCUACGGAGAUGACUGCGGGUUCGAGUCCCGUACGGUACG | 0.738
GUUCCGUUGGCGUAAUGGUAACGCGUCUCCCUCCUACGGGGAAGACUGCGGCUUCGAGCCCCGUUCGGAACG | ≤ 0.5
GUUCCGUUGGCGUAAUGGUAACGCGUCUCCCUCCUUAGGAGAAAACUGCGGGUUCGAGUCCCGUACGGAACG | 0.578
GUUCCGUUGGCGUAAUGGUAACGCGUCUCCCUCCUACGGAGACGACUGCGGGUUCGAGACCCGUACGGGACG | ≤ 0.5
GUUCCGUUGGCGUAAUGGUAACGCGUCUCCCUCCUUAGGAGAAGACUGCGGGUUCGAGUCCCGUUCAGAGCG | ≤ 0.5
GUUCCGUUGGCGUAAUGGUAACGCGUCUCCCUCCUACGGAGAAGUCUGCGGGUUCGAGUCUCGUACGGAACG | 0.545
GUUCCGUUGGCGUAAUGGUAACGCGUCUCCCUCCUACGGAGAAGACUGCGGGUUCGUGCCCCGUACGGAACG | ≤ 0.5
GUUCCGUUGGCGUAAUGGUAACGCGUCUCCCUCCUUAGGAGAAGACUGCGGGUUCCAGUCCCGUACGGAACG | 0.563
GUUCCGUUGGCGUAAUGGUAACGCGUCUCCCUCCUUAGGAGAAGACUGCGGGUUCAAGUCCCGUACGGAACG | 0.574
GUUCCGUUGGCGUAAUGGUAACGCGUCUCCCUCCUUAGGAGAAGACUGCGGGUUCGUGUCCCGUACGGAACG | 0.547
GUUCCGUUGGCGUAAUGGUAACGCGUCUCCCUCCUUAGGAGAAGACUGCGGGUUCGGGUCCCGUACGGAACG | 0.582
GUUCCGUUGGCGUAAUGGUAACGCGUCUCCCUCCUUAGGAGAAGACUGCGGGUUCGCGUCCCGUACGGAACG | 0.528
GUUCCGUUGGCGUAAUGGUAACGCGUCUCCCUCCUUAGGAGAAGAGUGCGGGUUCGAGUCCCGUACGGUACG | 0.538
GUUCCGUUGGCGUAAUGGUAACGCGUCUCCCUCCUACGGAGAAGACUGCGGGUUCGAGUCCCGUACGGCACG | 0.865
GUUCCGUUGGCGUAAUGGUAACGCGUCUCCCUCCUACGGAGAAGACUGCGGGUUCGAGUCCCGUACGGUACG | 1.03
GUUCCGUUGGCGUAAUGGUAACGCGUCUCCCUCCUUAGGAGAAGACUGCGGGUUCGAGUCCCGUACGGAUCG | 0.747

Variant | yeast fitness
GUUCCGUUGGCGUAAUGGUAACGCGUCUCCCUCCUACGGAGGAGACUGCGGGUUCGAGUCCCGUACGGAACG | 0.777
GUUCCGUUGGCGUAAUGGUAACGCGUCUCCCUCCUUAGGAGAAGACUGCGGGUUAGAGUCCCGUACGGAACG | ≤ 0.5
GUUCCGUUGGCGUAAUGGUAACGCGUCUCCCUCCUUAAGAGAAGACUGCGGGUUCGAGUCCCGUACGGAACG | 0.617
GUUCCGUUGGCGUAAUGGUAACGCGUCUCCCUCCUUAGGAGAAGUCUGCGGGAUCGAGUCCAGUACGGAACG | ≤ 0.5
GUUCCGUUGGCGUAAUGGUAACGCGUCUCCCUCCUACGGAGAUGACUGCGGGUUCGAGUCCCAUACGGAACG | 0.666
GUUCCGUUGGCGUAAUGGUAACGCGUCUCCCUCCUACGGAGAAGUCUGCGGGUUCGAGUCCCGUACGGAACG | 0.695
GUUCCGUUGGCGUAAUGGUAACGCGUCUCCCUCCUUAGGAGAAGACUGCGGGUUCGAGUCCCGAACGGAACG | 0.535
GUUCCGUUGGCGUAAUGGUAACGCGUCUCCCUCCUUAGGAGAAGAAUGCGGGUUCGAGUCCGGUACGGAACG | ≤ 0.5
GUUCCGUUGGCGUAAUGGUAACGCGUCUCCCUCCUUAGGAGAAGACUGCGGGUUCGAGUCUCGUACGGAACG | 0.693
GUUCCGUUGGCGUAAUGGUAACGCGUCUCCCUCCUUAGGAGAAGAAUGCGGGUUCGAGUCCCGUACGGAACG | 0.763
GUUCCGUUGGCGUAAUGGUAACGCGUCUCCCUCCUUAGGAGAAGAUUGCGGGUUCGAGUCCCGUACGGAACG | 0.608
GUUCCGUUGGCGUAAUGGUAACGCGUCUCCCUCCUUAGGAGAAGACUGGCGGUUCGAGUCCCGUACGGAACG | ≤ 0.5
GUUCCGUUGGCGUAAUGGUAACGCGUCUCCCUCCUUAGGAGAAGACUGCGGGUUCGAGUCCCGUACGCAACG | 0.698
GUUCCGUUGGCGUAAUGGUAACGCGUCUCCCUCCUUAGGAGAAGACUGCGGGUUCGAGUCCCGUACGAAACG | 0.642
GUUCCGUUGGCGUAAUGGUAACGCGUCUCCCUCCUUAGGAGAAGGCUGCGGGUUCGAGUCCCGUACGGAACG | 0.606
GUUCCGUUGGCGUAAUGGUAACGCGUCUCCCUCCUUAGGAGAAGACUCGGGGUUCGAGUCCCGUACGGAACG | ≤ 0.5
GUUCCGUUGGCGUAAUGGUAACGCGUCUCCCUCCUUAGGAGAAGACUGGGGGUCCGAGUCCCGUACGGAACG | 0.66
GUUCCGUUGGCGUAAUGGUAACGCGUCUCCCUCCUUAGGAGAAGACUGCGGGUUCGAGUCCCGUACGGUACG | 0.623
GUUCCGUUGGCGUAAUGGUAACGCGUCUCCCUCCUUAGAAGAAGGCUGCGGGUUCGAGUCCCUUACGGAACG | 0.535
GUUCCGUUGGCGUAAUGGUAACGCGUCUCCCUCCUUAGGAGAAGACUGCGGGUUCGAGUCCAGUACGGAACG | 0.611
GUUCCGUUGGCGUAAUGGUAACGCGUCUCCCUCCUUAGGAGAAGACUGCGGGUUCGAGUCCUGUACGGAACG | 0.645
GUUCCGUUGGCGUAAUGGUAACGCGUCUCCCUCCUUAGGACAAGACUGCGGGUUCGAGUCCCGUACGGAACG | 0.686
GUUCCGUUGGCGUAAUGGUAACGCGUCUCCCUCCUACGGAGAAGUCUGCGGGUUCGAGUCCCGUACCAAACG | ≤ 0.5
GUUCCGUUGGCGUAAUGGUAACGCGUCUCCCUCCUACGGAGAAGACUGCGGGUUCGCGUCCCGUACGGAACG | 0.543
GUUCCGUUGGCGUAAUGGUAACGCGUCUCCCUCCUACGGAGAAGACUGCGGGUUCGGGUCCCGUACGGAACG | 0.665
